Assay results: ChEMBL document CHEMBL1158589, “Benzimidazole and imidazole inhibitors of histone deacetylases: Synthesis and biological activity” (Bioorg Med Chem Lett, 2010)

Key:
[1] = test system: PC-3; assay: Cytotoxicity against human PC3 cells assessed as NADH level after 72 hrs by MTS cells; type: functional, cell-based; details: PC-3, 72 h
Outline: (§1)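 Human A549 lung, HL60 leukemia and PC3 prostate cancer lines incubated with compound for 72 h. Viability read by MTS colorimetric assay from remaining NADH; EC50 calculated; mean of at least two experiments.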

[2] = test system: A549; assay: Cytotoxicity against human A549 cells assessed as NADH level after 72 hrs by MTS cells; type: functional, cell-based; details: A549, 72 h; outline: as §1
[3] = target: T1, Histone deacetylase 8 (Homo sapiens, UniProt Q9BY41); assay: Inhibition of human recombinant HDAC8
T1 sequence (Q9BY41 whole entry): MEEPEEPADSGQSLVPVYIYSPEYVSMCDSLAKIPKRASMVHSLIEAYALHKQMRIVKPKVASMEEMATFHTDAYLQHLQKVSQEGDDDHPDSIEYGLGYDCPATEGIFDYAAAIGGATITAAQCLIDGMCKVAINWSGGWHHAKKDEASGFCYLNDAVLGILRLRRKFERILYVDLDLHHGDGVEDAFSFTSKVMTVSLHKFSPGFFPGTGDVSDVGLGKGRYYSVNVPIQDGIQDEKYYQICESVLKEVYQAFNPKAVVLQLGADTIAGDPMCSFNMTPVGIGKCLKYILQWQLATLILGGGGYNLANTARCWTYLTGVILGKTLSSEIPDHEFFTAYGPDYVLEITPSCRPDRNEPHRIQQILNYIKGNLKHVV

[4] = target: T2, Protein deacetylase HDAC6 (Homo sapiens, UniProt Q9UBN7); assay: Inhibition of human recombinant HDAC6
T2 sequence (Q9UBN7 whole entry): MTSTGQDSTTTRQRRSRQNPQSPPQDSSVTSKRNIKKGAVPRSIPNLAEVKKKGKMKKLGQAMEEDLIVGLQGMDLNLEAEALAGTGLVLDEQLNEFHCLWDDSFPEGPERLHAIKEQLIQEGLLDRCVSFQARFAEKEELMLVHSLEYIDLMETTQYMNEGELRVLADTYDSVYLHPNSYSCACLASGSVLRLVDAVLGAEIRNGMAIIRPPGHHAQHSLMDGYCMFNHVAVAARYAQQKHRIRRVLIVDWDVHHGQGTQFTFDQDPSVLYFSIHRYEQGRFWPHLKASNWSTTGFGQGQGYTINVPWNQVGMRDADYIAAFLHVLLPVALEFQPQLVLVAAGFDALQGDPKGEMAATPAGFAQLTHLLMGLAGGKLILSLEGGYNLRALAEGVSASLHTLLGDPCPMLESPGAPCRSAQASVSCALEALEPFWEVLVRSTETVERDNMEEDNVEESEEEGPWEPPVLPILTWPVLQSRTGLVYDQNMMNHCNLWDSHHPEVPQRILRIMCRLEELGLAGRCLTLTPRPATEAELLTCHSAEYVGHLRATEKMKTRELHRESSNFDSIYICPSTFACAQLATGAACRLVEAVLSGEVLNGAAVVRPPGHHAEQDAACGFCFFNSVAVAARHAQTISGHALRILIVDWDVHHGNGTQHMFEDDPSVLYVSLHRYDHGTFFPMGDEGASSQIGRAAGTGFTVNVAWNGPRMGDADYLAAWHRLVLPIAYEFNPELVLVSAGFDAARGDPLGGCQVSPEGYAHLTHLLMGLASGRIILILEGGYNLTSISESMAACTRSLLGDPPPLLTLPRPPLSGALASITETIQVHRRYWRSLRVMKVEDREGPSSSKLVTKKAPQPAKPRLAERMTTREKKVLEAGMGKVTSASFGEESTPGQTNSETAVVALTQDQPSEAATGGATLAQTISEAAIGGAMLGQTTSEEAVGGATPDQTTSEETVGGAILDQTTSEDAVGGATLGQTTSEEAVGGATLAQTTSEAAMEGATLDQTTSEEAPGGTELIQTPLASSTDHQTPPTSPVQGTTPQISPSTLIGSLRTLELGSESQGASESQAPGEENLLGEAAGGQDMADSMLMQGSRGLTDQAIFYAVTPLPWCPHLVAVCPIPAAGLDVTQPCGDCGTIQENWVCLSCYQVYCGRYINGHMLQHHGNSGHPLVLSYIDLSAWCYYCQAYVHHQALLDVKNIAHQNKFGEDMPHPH
Outline: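 Purified recombinant human HDAC-2 or HDAC-6 at known enzyme concentration with tBOC(Ac)-Lys-AMC as substrate. IC50 is the mean of at least three experiments.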

[5] = test system: HL-60; assay: Cytotoxicity against human HL60 cells assessed as NADH level after 72 hrs by MTS cells; type: functional, cell-based; details: HL-60, 72 h; outline: as §1

| SMILES | EC50 [1] | EC50 [2] | IC50 [3] | IC50 [4] | EC50 [5] |
| --- | --- | --- | --- | --- | --- |
| O=C(/C=C/c1cccc(-c2nc3ccccc3n2C2CCCNC2)c1)NO (racemic) | 500 nM | 2500 nM | 160 nM | 40 nM | 300 nM |
| Cc1nc(-c2cccc(/C=C/C(=O)NO)c2)n([C@@H]2CCCN(C)C2)c1-c1ccccc1 | 100 nM | 400 nM | 100 nM | 79 nM | 30 nM |
| O=C(/C=C/c1cccc(-c2nc3ccccc3n2-c2ccccc2)c1)NO | 4000 nM | 16000 nM | 50 nM |  | 1600 nM |
| Cc1nc(-c2cccc(/C=C/C(=O)NO)c2)n([C@@H]2CCCN(C(C)C)C2)c1-c1ccccc1 | 200 nM | 400 nM | 40 nM | 100 nM | 30 nM |
| CN1CCC[C@H](n2c(-c3cccc(/C=C/C(=O)NO)c3)nc3ccccc32)C1 | 300 nM | 1200 nM | 160 nM | 50 nM | 160 nM |
| O=C(/C=C/c1cccc(-c2nc3ccccc3n2-c2ccc(Cl)cc2)c1)NO | 2500 nM | 6300 nM | 50 nM | 100 nM | 800 nM |
| CCN1CCC[C@@H](n2c(-c3ccccc3)nc(C)c2-c2cccc(/C=C/C(=O)NO)c2)C1 |  |  | 400 nM | 630 nM |  |
| Cc1c(-c2ccccc2)nc(-c2cccc(/C=C/C(=O)NO)c2)n1[C@@H]1CCCN(C(C)C)C1 | 100 nM | 500 nM | 31 nM | 79 nM | 40 nM |
| Cc1nc(Cc2ccccc2)n(CCc2ccccc2)c1-c1cccc(/C=C/C(=O)NO)c1 |  |  | 63 nM | 63 nM |  |
| Cc1nc(C)n(CCc2ccccc2)c1-c1cccc(/C=C/C(=O)NO)c1 |  |  | 100 nM | 120 nM |  |
| Cc1nc(-c2cccc(/C=C/C(=O)NO)c2)n(CCc2ccccc2)c1Cc1ccccc1 | 200 nM | 300 nM | 20 nM | 50 nM | 50 nM |
| Cc1c(Cc2ccccc2)nc(-c2cccc(/C=C/C(=O)NO)c2)n1[C@@H]1CCCN(C)C1 | 100 nM | 200 nM | 79 nM | 63 nM | 20 nM |
| O=C(/C=C/c1cccc(-c2nc3ccccc3n2[C@H]2CCCNC2)c1)NO | 600 nM | 2500 nM | 120 nM | 25 nM | 300 nM |
| Cc1c(-c2ccccc2)nc(-c2cccc(/C=C/C(=O)NO)c2)n1CCN1CCOCC1 | 1000 nM | 6300 nM | 79 nM | 63 nM | 300 nM |
| Cc1c(Cc2ccccc2)nc(-c2cccc(/C=C/C(=O)NO)c2)n1CCc1ccccc1 | 500 nM | 800 nM | 16 nM | 63 nM | 200 nM |
| Cn1c(-c2cccc(/C=C/C(=O)NO)c2)nc2ccccc21 | 7900 nM | 12000 nM | 100 nM | 79 nM | 2000 nM |
| Cc1c(-c2ccccc2)nc(-c2cccc(/C=C/C(=O)NO)c2)n1[C@@H]1CCCN(C)C1 | 100 nM | 600 nM | 50 nM | 63 nM | 40 nM |
| O=C(/C=C/c1cccc(-c2nc3ccccc3n2CC2CCNCC2)c1)NO | > 50000 nM | > 50000 nM | 310 nM | 200 nM | > 50000 nM |
| CCN1CCC[C@@H](n2c(C)nc(C)c2-c2cccc(/C=C/C(=O)NO)c2)C1 |  |  |  | 400 nM |  |
| CCN1CCC[C@@H](n2c(Cc3ccccc3)nc(C)c2-c2cccc(/C=C/C(=O)NO)c2)C1 |  |  | 100 nM | 500 nM |  |
